Reference: ChEMBL document CHEMBL4130635, “2,4-Diaminoquinazolines as Dual Toll-like Receptor (TLR) 7/8 Modulators for the Treatment of Hepatitis B Virus” (J Med Chem, 2018)
Active and inactive are the calls of the source. The rule behind the calls is not given here.

Tests used:
Cynomolgus monkey [1] = test: Activation of monocytes in cynomolgus monkey plasma assessed as upregulation of MIP1 levels at 30 mg/kg, po after 24 hrs by Luminex assay (reference value: 37 pg/ml); assay type: functional, Macaca fascicularis
Liver [2] = test: Anti-inflammatory activity in C57BL/6J mouse liver assessed as IL-10 levels at 10 mg/kg, po by multiplex assay (reference value: 2 pg/g); assay type: functional
Procedure, shortened: (§1)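 Single oral gavage in 20% HP-β-CD to healthy C57BL/6 mice, groups of 15 at 0.3, 1, 3, 10 or 30 mg/kg. Three mice per group sacrificed at 0.5, 1, 2, 4 or 7 h. Plasma and liver cytokines by multiplex, maximum level reported, rounded to nearest multiple of 5.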

[3] = Stability in dog hepatocytes assessed compound turnover at 1 uM after 60 mins; assay type: ADME, cell-based, Canis lupus familiaris, Hepatocyte; conditions: read-out: Drug metabolism
Liver [4] = test: Proinflammatory activity in C57BL/6J mouse liver assessed as CXCL-1 levels at 10 mg/kg, po by multiplex assay (reference value: 25 pg/g); assay type: functional
[5] = biological target: T1, Toll-like receptor 7 (Homo sapiens) (UniProt Q9NYK1); test: Agonist activity at human TLR7 expressed in HEK293 cells assessed as induction of receptor activation incubated for 6 hrs by NF-kappaB-luciferase reporter gene assay; assay type: cell-based
T1 sequence (whole entry): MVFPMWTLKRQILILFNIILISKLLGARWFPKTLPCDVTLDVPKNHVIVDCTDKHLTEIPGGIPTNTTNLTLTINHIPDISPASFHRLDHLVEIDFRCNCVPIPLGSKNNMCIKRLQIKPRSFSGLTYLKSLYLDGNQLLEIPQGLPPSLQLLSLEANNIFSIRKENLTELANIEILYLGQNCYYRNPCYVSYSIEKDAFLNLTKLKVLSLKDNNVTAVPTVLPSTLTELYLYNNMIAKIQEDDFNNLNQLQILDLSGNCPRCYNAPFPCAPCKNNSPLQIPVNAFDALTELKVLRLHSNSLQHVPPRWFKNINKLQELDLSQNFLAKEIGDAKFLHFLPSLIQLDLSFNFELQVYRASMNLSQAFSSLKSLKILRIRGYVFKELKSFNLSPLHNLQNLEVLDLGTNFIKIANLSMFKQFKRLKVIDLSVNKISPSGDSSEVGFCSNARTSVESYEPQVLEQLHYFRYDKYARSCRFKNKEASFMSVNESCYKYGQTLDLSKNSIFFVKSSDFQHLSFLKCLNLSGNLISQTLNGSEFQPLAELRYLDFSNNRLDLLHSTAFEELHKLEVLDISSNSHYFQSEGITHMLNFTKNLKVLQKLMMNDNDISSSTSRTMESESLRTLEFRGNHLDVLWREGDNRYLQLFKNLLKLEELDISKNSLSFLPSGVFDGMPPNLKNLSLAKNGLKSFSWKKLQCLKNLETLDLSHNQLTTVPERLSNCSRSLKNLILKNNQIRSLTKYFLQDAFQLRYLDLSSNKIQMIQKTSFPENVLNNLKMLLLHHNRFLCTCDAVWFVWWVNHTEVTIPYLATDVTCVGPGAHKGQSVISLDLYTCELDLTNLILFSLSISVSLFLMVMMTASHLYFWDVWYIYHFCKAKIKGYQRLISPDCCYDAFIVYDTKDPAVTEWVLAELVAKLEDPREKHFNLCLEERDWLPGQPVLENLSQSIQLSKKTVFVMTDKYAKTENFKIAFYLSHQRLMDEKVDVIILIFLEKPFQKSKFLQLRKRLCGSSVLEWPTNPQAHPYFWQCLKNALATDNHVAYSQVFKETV
Procedure, shortened: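 HEK cell-based assay using a wild-type TLR7 expression vector; a parallel TLR8 vector construct served for selectivity. Results are expressed as lowest effective concentration (LEC), averaged over independent experiments where determined two or more times. A separate HEK 293 cytotoxicity (TOX) assay gave CC50 alongside.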

Cynomolgus monkey [6] = test: Induction of ISG response in cynomolgus monkey plasma assessed as upregulation of Isg15 mRNA expression at 3 mg/kg, po after 24 hrs by Fluidigm RT-qPCR analysis (reference value: 1); assay type: functional, Macaca fascicularis
Procedure, shortened: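 Cynomolgus monkeys, single oral doses of 1, 3, 9 and 30 mg/kg with a planned 2-week wash-out between doses. Systemic ISG (ISG15, Mx1, OAS1) mRNA was measured by Fluidigm RT-qPCR at 1, 2, 4, 8 and 24 h postdose.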

Cynomolgus monkey [7] = test: Proinflammatory activity in cynomolgus monkey plasma assessed as IL-8 levels at 3 mg/kg, po after 24 hrs by Luminex assay (reference value: 430 pg/ml); assay type: functional, Macaca fascicularis
[8] = Metabolic stability in human liver microsomes assessed as compound metabolized at 1 uM after 15 mins; assay type: ADME, microsome; conditions: read-out: Drug metabolism
Procedure, shortened: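 Mouse (M) or human (H) liver microsomes incubated with compound at 1 μM; percent metabolized after 15 min.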

[9] = Intrinsic clearance in rat liver microsomes assessed per mg protein at 1 uM up to 60 mins; assay type: ADME, microsome; conditions: read-out: CLH
Cynomolgus monkey [10] = test: Effect on cytokine profile in cynomolgus monkey plasma assessed as IL-15 levels at 30 mg/kg, po after 24 hrs by Luminex assay (reference value: 20 pg/ml); assay type: functional, Macaca fascicularis
Procedure, shortened: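 Healthy cynomolgus monkeys given single oral doses of 1, 3, 9 and 30 mg/kg, with a 2-week wash-out planned between doses. Systemic cytokine levels in plasma were sampled at 0.5, 1, 2, 4, 9 and 24 h postdose.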

Plasma [11] = test: Induction of IFNalpha levels in C57BL/6J mouse plasma at 1 mg/kg, po by ELISA; assay type: functional
Plasma [12] = test: Proinflammatory activity in C57BL/6J mouse plasma assessed as IL-6 levels at 0.3 mg/kg, po by multiplex assay (reference value: 505 pg/ml); assay type: functional
[13] = Protein binding in dog plasma fraction at 5 uM after 4.5 hrs LC-MS/MS-based rapid equilibrium dialysis method; assay type: ADME, cell-free, Canis lupus familiaris; conditions: read-out: PPB (converted)
Liver [14] = test: Upregulation of IP-10 mRNA expression levels in C57BL/6J mouse liver at 0.3 mg/kg, po by RT-qPCR analysis (reference value: 1); assay type: functional
Plasma [15] = test: Upregulation of IP-10 mRNA expression levels in C57BL/6J mouse plasma at 1 mg/kg, po by RT-qPCR analysis (reference value: 1); assay type: functional
Liver [16] = test: Effect on cytokine profile in C57BL/6J mouse liver assessed as IFNgamma levels at 0.3 mg/kg, po by multiplex assay; assay type: functional, organism-based; procedure, shortened: as §1
[17] = biological target: TLR7 and TLR8 (Homo sapiens) (UniProt Q9NYK1+Q9NR97); test: Agonist activity at TLR7/8 in human PBMCs co-cultured with primary human hepatocytes infected with HBV genotype C for 12 days assessed as increase in IL-12p40 levels up to 5 uM measured after 42 days
TLR7 and TLR8 (Homo sapiens), sequence (Q9NR97 whole entry, looked up, one chain of several): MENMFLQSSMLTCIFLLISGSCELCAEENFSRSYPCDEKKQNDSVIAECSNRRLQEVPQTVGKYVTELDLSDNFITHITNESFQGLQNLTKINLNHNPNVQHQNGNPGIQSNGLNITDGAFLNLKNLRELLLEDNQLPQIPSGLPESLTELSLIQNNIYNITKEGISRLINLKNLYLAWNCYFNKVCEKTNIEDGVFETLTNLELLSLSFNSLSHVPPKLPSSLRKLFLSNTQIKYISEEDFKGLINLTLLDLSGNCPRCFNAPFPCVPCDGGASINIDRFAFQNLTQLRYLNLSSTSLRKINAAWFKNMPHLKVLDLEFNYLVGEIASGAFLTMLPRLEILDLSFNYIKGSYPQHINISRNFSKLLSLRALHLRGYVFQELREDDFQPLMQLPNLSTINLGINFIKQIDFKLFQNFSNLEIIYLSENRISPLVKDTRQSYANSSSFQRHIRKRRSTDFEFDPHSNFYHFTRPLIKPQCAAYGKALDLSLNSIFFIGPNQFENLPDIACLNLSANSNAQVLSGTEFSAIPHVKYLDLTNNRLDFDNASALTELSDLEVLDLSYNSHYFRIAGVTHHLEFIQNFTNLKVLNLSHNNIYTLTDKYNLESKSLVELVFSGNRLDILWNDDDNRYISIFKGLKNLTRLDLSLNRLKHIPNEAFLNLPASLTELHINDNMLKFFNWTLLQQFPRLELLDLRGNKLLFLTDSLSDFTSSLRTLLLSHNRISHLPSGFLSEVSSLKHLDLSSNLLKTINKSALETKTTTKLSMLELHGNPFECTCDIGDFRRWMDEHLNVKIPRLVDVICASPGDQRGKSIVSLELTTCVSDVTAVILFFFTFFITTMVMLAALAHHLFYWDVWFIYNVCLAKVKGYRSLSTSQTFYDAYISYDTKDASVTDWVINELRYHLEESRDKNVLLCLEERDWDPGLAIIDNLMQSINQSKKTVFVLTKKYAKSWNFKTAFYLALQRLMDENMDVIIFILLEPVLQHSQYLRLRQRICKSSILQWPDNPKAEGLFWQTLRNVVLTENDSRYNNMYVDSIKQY

Plasma [18] = test: Proinflammatory activity in C57BL/6J mouse plasma assessed as IL-1beta levels at 0.3 mg/kg, po by multiplex assay (reference value: 60 pg/ml); assay type: functional
[19] = Cmax in Sprague-Dawley rat liver at 10 mg/kg, po; assay type: ADME, organism-based; design: dose 10 mg/kg, route oral
Procedure, shortened: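 Male Sprague-Dawley rats given 10 mg/kg po as a solution. Compound measured in portal vein, systemic plasma and liver. Cmax taken from concentration–time profiles.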

Plasma [20] = test: Upregulation of IP-10 mRNA expression levels in C57BL/6J mouse plasma at 30 mg/kg, po by RT-qPCR analysis (reference value: 1); assay type: functional

## CCC[C@@H](CCO)Nc1nc(N)nc2c(F)cccc12
Cynomolgus monkey [1]
  Activity: 560 pg/mL
Liver [2]
  Activity: 2265 pg/g
[3]
  metabolised at 1 h, 1 µM: 77%
Liver [4]
  Activity: 48485 pg/g
[5]
  MEC: 0.15 µM
Cynomolgus monkey [6]
  fold change (FC): 145
Cynomolgus monkey [7]
  Activity: 1505 pg/mL
[8]
  metabolised at 0.25 h, 1 µM: 43%
[9]
  microsomal CLint at 1 µM: 24 µL/min/mg
Cynomolgus monkey [10]
  Activity: 85 pg/mL
Plasma [11]
  Activity: 180 pg/mL
Plasma [12]
  Activity: 480 pg/mL
[13]
  fraction unbound at 4.5 h, 5 µM: 0.59
Liver [14]
  fold change (FC): 35
Plasma [15]
  fold change (FC): 845
Liver [16]
  Activity: Below limit of detection
[17]
  Activity: Active
Plasma [18]
  Activity: 50 pg/mL
[19]
  Cmax: 285 ng/g
Plasma [20]
  fold change (FC): 1100
